Among the data in ChEMBL document CHEMBL2311276, “Synthesis of amidine and bis amidine derivatives and their evaluation for anti-inflammatory and anticancer activity” (Eur J Med Chem, 2013) are IC50, inhibition of growth and inhibition in vivo values, retold here.

In assay [1] the test system is T47D. Kind of assay: Cytotoxicity against human T47D cells after 24 hrs by MTT assay. It is filed as functional, cell-based. The procedure, abridged: (§1)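 Cell lines came from NCCS Pune and were grown in RPMI-1640 with 2 mM glutamine, pH 7.4. Cells were seeded at 5 × 10³ per well and exposed to serial dilutions in DMSO for 24 h, with 0.1% final DMSO as vehicle control. MTT (5 mg/ml) was added for 4 h at 37 °C. Formazan was dissolved in DMSO plus Sorensen glycine buffer (pH 10.5) and read at 570 nm. IC50 came from % inhibition versus vehicle; triplicate, mean ± SD of three experiments.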
For orientation: Formazan colour is commonly taken as a measure of viable cells.

Assay [2] relates to HCT-15. Kind of assay: Cytotoxicity against human HCT15 cells after 24 hrs by MTT assay. In kind it is functional, cell-based. The note with it: HCT-15, 24 h. The procedure, abridged: as §1
In assay [3] the test system is PA-1. In words: Cytotoxicity against human PA1 cells assessed as growth inhibition at 1 x 10 '-5 M after 24 hrs by MTT assay. In kind it is functional. The note with it: PA-1, 24 h, read-out: GI. The procedure, abridged:
(§2)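 MTT screen at a single concentration of 1 × 10⁻⁵ M, 24 h exposure. Seeding was 5 × 10³ cells/well in RPMI-1640 with 2 mM glutamine. Vehicle was 0.1% final DMSO. MTT was added for 4 h at 37 °C, formazan dissolved in DMSO/glycine buffer (pH 10.5), and A570 read. Percent growth inhibition was calculated against vehicle-treated cells; triplicate, mean of three independent experiments.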

Assay [4] relates to HCT-15. In words: Cytotoxicity against human HCT15 cells assessed as growth inhibition at 1 x 10 '-5 M after 24 hrs by MTT assay. In kind it is functional. The note with it: HCT-15, 24 h, read-out: GI. The procedure, abridged:
as §2

Assay [5] concerns T47D. In words: Cytotoxicity against human T47D cells assessed as growth inhibition at 1 x 10 '-5 M after 24 hrs by MTT assay. The following applies: read-out: GI. It is filed as functional. Put shortly: as §2
Assay [6] deals with PA-1. In words: Cytotoxicity against human PA1 cells after 24 hrs by MTT assay. It is filed as functional, cell-based. The following applies: PA-1, 24 h. Put shortly:
as §1

For assay [7], the system named is HepG2. Kind of assay: Cytotoxicity against human HepG2 cells assessed as growth inhibition at 1 x 10 '-5 M after 24 hrs by MTT assay. It is filed as functional. The note with it: HepG2, 24 h, read-out: GI. Put shortly: as §2
Assay [8] relates to HepG2. Kind of assay: Cytotoxicity against human HepG2 cells after 24 hrs by MTT assay. The following applies: HepG2, 24 h. In kind it is functional, cell-based. The procedure, abridged: as §1
Assay [9] has as its system NCI-H522. Kind of assay: Cytotoxicity against human NCI-H522 cells assessed as growth inhibition at 1 x 10 '-5 M after 24 hrs by MTT assay. It is filed as functional. The note with it: NCI-H522, 24 h, read-out: GI. Put shortly: as §2
A further assay concerns COS-1. In words: Cytotoxicity against african green monkey COS1 cells after 24 hrs by MTT assay. The following applies: Chlorocebus aethiops, COS-1, 24 h. In kind it is cell-based.
For assay [10], the system named is NCI-H522. In words: Cytotoxicity against human NCI-H522 cells after 24 hrs by MTT assay. It is filed as functional, cell-based. The note with it: NCI-H522, 24 h. The procedure, abridged:
as §1

A further assay relates to Rattus norvegicus. Kind of assay: Antiinflammatory activity in Charles Foster albino rat assessed as inhibition of carrageenan-induced paw edema at 50 mg/kg, po administered 30 mins before carrageenan challenge measured after 1 to 3 hrs by plethysmometer analysis. It is filed as functional. Put shortly:
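Rats of both sexes (120–160 g; pregnant females excluded), five per group, were dosed orally at 50 mg/kg. After 30 min, 0.20 mL of freshly prepared 1% carrageenan in 0.9% NaCl was injected into the plantar aponeurosis of the hind paw. Paw volume was read by water plethysmometer before and 1–3 h later. Percent inhibition was taken against a carrageenan-only control group of five rats.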
In general terms: The carrageenan paw model is a standard test of acute inflammation.

For `O=c1[nH]cc(F)c(=O)[nH]1` [FLUOROURACIL], the IC50 in the assay on T47D [1] worked out at 51.8 µM; in the assay on HCT-15 [2] it was 45 µM; with PA-1 [6], 39.5 µM; in the assay on HepG2 [8] it was 29.9 µM; in the assay on COS-1, 110 µM; with NCI-H522 [10] it was 56.8 µM. Also, the inhibition of growth at 10 µM was determined as 22% in the assay with PA-1 [3]; 19% with HCT-15 [4]; 15% in the assay with T47D [5]; 32% with HepG2 [7]; 13% in the assay on NCI-H522 [9].

Consider `CC(C)Cc1ccc(C(C)C(=O)O)cc1` (stereo not given) [IBUPROFEN], for which the inhibition in vivo at 50 mg/kg in the assay with Rattus norvegicus came to 39%.

For the compound `C[C@@H]1C[C@@H]([C@H](O)CC2CC(=O)NC(=O)C2)C(=O)[C@@H](C)C1` [CYCLOHEXIMIDE], the IC50 amounted to 65.1 µM in the assay on T47D [1]; 54.1 µM in the assay on HCT-15 [2]; 40.6 µM in the assay on PA-1 [6]; 57.1 µM in the assay on HepG2 [8]; 128 µM with COS-1; 60.1 µM in the assay on NCI-H522 [10]. The inhibition of growth at 10 µM in the assay on PA-1 [3] is 34%; with HCT-15 [4], 16%; in the assay with T47D [5], 11%; in the assay on HepG2 [7], 18%; with NCI-H522 [9], 9%.

As for `N=C(NCCN1CCOCC1)c1cnccn1`, the IC50 stood at 55.4 µM in the assay on T47D [1]; 78.3 µM with HCT-15 [2]; 13.6 µM in the assay with PA-1 [6]; 9.4 µM in the assay on HepG2 [8]; 173 µM with COS-1; 18.2 µM with NCI-H522 [10]. Besides, the inhibition of growth at 10 µM with PA-1 [3] was 51%; with HCT-15 [4] it was 6%; in the assay with T47D [5], 13%; in the assay on HepG2 [7], 52%; in the assay with NCI-H522 [9], 35%. Also, the inhibition in vivo at 50 mg/kg with Rattus norvegicus is 15%.

`N=C(NCCN1CCOCC1)c1ccccn1`: the inhibition of growth at 10 µM worked out at 43% with PA-1 [3]; 12% with HCT-15 [4]; 21% in the assay with T47D [5]; 40% in the assay on HepG2 [7]; 31% in the assay with NCI-H522 [9]. For the same compound, the inhibition in vivo at 50 mg/kg in the assay with Rattus norvegicus was 0%.

For `O=P1(N(CCCl)CCCl)NCCCO1` (stereo not given) [CYCLOPHOSPHAMIDE ANHYDROUS], the IC50 in the assay with T47D [1] worked out at 70.1 µM; in the assay with HCT-15 [2] it was 74.3 µM; in the assay on PA-1 [6], 64.1 µM; with HepG2 [8] it was 55.3 µM; in the assay on COS-1, 125 µM; with NCI-H522 [10] it was 67.9 µM. In addition, the inhibition of growth at 10 µM with PA-1 [3] was determined as 12%; in the assay with HCT-15 [4], 4%; with T47D [5], 9%; in the assay with HepG2 [7], 18%; in the assay on NCI-H522 [9], 11%.

As for `N=C(NCCCCNC(=N)c1ccncc1)c1ccncc1`, the IC50 with T47D [1] was 43 µM; in the assay on HCT-15 [2], 87.8 µM; in the assay with PA-1 [6], 49.2 µM; with HepG2 [8], 11.2 µM; in the assay with COS-1, 246 µM; with NCI-H522 [10], 36.6 µM. In addition, the inhibition of growth at 10 µM came out at 10% in the assay with PA-1 [3]; 5% in the assay with HCT-15 [4]; 27% with T47D [5]; 50% in the assay with HepG2 [7]; 20% in the assay on NCI-H522 [9]. Besides, the inhibition in vivo at 50 mg/kg with Rattus norvegicus is 15%.

Consider `N=C(NCCN1CCNCC1)c1cnccn1`, for which the inhibition of growth at 10 µM in the assay on PA-1 [3] came out at 36%; with HCT-15 [4], 28%; with T47D [5] it was 22%; in the assay with HepG2 [7], 23%; in the assay with NCI-H522 [9], 9%. Also, in the assay on Rattus norvegicus, the inhibition in vivo at 50 mg/kg was 20%.

As for `N=C(NCCCN1CCN(CCCNC(=N)c2cnccn2)CC1)c1cnccn1`, the inhibition of growth at 10 µM in the assay with PA-1 [3] turned out to be 26%; with HCT-15 [4], 12%; with T47D [5], 28%; in the assay on HepG2 [7], 22%; in the assay on NCI-H522 [9], 15%. In the assay on Rattus norvegicus, the inhibition in vivo at 50 mg/kg stood at 27%.

On to `N=C(NCCCCNC(=N)c1ccccn1)c1ccccn1`, for which the inhibition of growth at 10 µM in the assay with PA-1 [3] is 27%; in the assay on HCT-15 [4], 5%; in the assay on T47D [5], 29%; in the assay on HepG2 [7] it was 26%; in the assay with NCI-H522 [9] it was 38%. Also, the inhibition in vivo at 50 mg/kg in the assay with Rattus norvegicus came out at 14%.

Regarding `N=C(NCCCCNC(=N)c1cnccn1)c1cnccn1`, the inhibition of growth at 10 µM in the assay on PA-1 [3] stood at 15%; in the assay with HCT-15 [4], 9%; with T47D [5], 19%; in the assay with HepG2 [7], 17%; in the assay on NCI-H522 [9], 5%. Further, in the assay with Rattus norvegicus, the inhibition in vivo at 50 mg/kg is 37%.

With `N=C(NCCCN1CCN(CCCNC(=N)c2ccncc2)CC1)c1ccncc1`, the inhibition of growth at 10 µM with PA-1 [3] was determined as 13%; with HCT-15 [4] it was 9%; with T47D [5], 2%; with HepG2 [7] it was 6%; in the assay on NCI-H522 [9] it was 31%. Also, the inhibition in vivo at 50 mg/kg with Rattus norvegicus was determined as 31%.

As to `N=C(Nc1ccc(-c2ccc(NC(=N)c3ccccn3)cc2)cc1)c1ccccn1`, the inhibition of growth at 10 µM was found to be 37% in the assay on PA-1 [3]; 16% in the assay with HCT-15 [4]; 2% in the assay with T47D [5]; 23% in the assay with HepG2 [7]; 32% with NCI-H522 [9]. In addition, the inhibition in vivo at 50 mg/kg with Rattus norvegicus came to 26%.

Turning to `N=C(NCc1cccnc1)c1ccncc1`, the inhibition of growth at 10 µM with PA-1 [3] was found to be 21%; in the assay with HCT-15 [4], 22%; in the assay with T47D [5] it was 22%; with HepG2 [7], 20%; with NCI-H522 [9], 7%. For the same compound, in the assay with Rattus norvegicus, the inhibition in vivo at 50 mg/kg amounted to 0%.

For `N=C(NCCN1CCNCC1)c1ccccn1`, the inhibition of growth at 10 µM in the assay with PA-1 [3] is 40%; in the assay with HCT-15 [4], 24%; with T47D [5] it was 14%; in the assay with HepG2 [7], 27%; with NCI-H522 [9], 8%. Further, the inhibition in vivo at 50 mg/kg in the assay with Rattus norvegicus was 11%.

For `N=C(NCc1cccnc1)c1cnccn1`, the inhibition of growth at 10 µM with PA-1 [3] amounted to 23%; in the assay with HCT-15 [4], 3%; in the assay on T47D [5], 23%; in the assay on HepG2 [7] it was 26%; in the assay on NCI-H522 [9], 11%. In addition, in the assay on Rattus norvegicus, the inhibition in vivo at 50 mg/kg is 18%.

On to `N=C(NCc1cccnc1)c1ccccn1`, for which the inhibition of growth at 10 µM was 36% in the assay with PA-1 [3]; 23% in the assay with HCT-15 [4]; 23% in the assay with T47D [5]; 42% with HepG2 [7]; 9% with NCI-H522 [9]. Also, the inhibition in vivo at 50 mg/kg in the assay on Rattus norvegicus was determined as 10%.

`N=C(NCCN1CCOCC1)c1ccncc1`: the inhibition of growth at 10 µM came out at 43% with PA-1 [3]; 17% in the assay with HCT-15 [4]; 12% with T47D [5]; 9% in the assay with HepG2 [7]; 11% in the assay on NCI-H522 [9]. Further, the inhibition in vivo at 50 mg/kg in the assay with Rattus norvegicus stood at 28%.

The term IC50 denotes the concentration needed to halve the response being measured. As usually defined, the inhibition in vivo is the drop in the measured response relative to a control, in per cent.
